Counter-ions that a name gives are not always drawn. Activity calls are given as the source filed them. The calls are words filed in the database; no cut-off is given here. Residues, ends and D or L forms follow the SMILES beside them.
Experiments:
[1] = Binding affinity to sodium channel site 2 (unknown origin) by radioligand displacement assay; design: species or system Homo sapiens
[2] = biological target: Sigma non-opioid intracellular receptor 1 (Homo sapiens, UniProt Q99720)
[3] = biological target: 5-hydroxytryptamine receptor 2B (Homo sapiens, UniProt P41595); assay: Binding affinity to human 5-HT2B receptor by radioligand displacement assay
[4] = Binding affinity to GABA-gated chloride channel (unknown origin) by radioligand displacement assay; design: species or system Homo sapiens
[5] = Binding affinity to L-type calcium channel verapamil binding site (unknown origin) by radioligand displacement assay; design: species or system Homo sapiens
[6] = biological target: 5-hydroxytryptamine receptor 2C (Homo sapiens, UniProt P28335); assay: Binding affinity to human 5-HT2C receptor by radioligand displacement assay
[7] = biological target: Sigma non-opioid intracellular receptor 1 (Rattus norvegicus) (UniProt Q9R0C9); assay: Positive allosteric modulation of Wistar rat sigma 1 receptor assessed as increase in electrically-stimulated vas deferens contraction at 10 uM after 10 mins
In short: (§1)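 Isolated rat vas deferens, proximal ~15 mm segments, in K-H buffer at 32 °C gassed […], with 1.0 g passive tension and a 60 min adaptation. Field-stimulated at 0.1 Hz, 1 ms, 50 V. Cumulative PRE-084 (1–100 µM) was given, then washout and a 30 min rest. Test compound 10 µM was added for 10 min before cumulative PRE-084. Response is % increase over baseline amplitude; n=6, mean ± SEM, paired t-test.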

[8] = biological target: Sigma non-opioid intracellular receptor 1 (Rattus norvegicus) (UniProt Q9R0C9); assay: Positive allosteric modulation of Wistar rat sigma 1 receptor assessed as potentiation of PRE-084 effect on electrically-stimulated vas deferens contraction at 10 uM preincubated for 10 mins followed by PRE-084 addition; in short: as §1
[9] = biological target: Adrenergic receptor alpha-1 (Homo sapiens, UniProt P35348+P25100+P35368); assay: Binding affinity to human adrenergic alpha1 receptor by radioligand displacement assay
[10] = biological target: Muscarinic acetylcholine receptor M5 (Homo sapiens, UniProt P08912); assay: Binding affinity to human muscarinic M5 receptor by radioligand displacement assay
[11] = Binding affinity to P2X receptor (unknown origin) by radioligand displacement assay; design: species or system Homo sapiens
[12] = biological target: Alpha-2A adrenergic receptor (Homo sapiens, UniProt P08913); assay: Binding affinity to human adrenergic alpha2 receptor by radioligand displacement assay
[13] = Binding affinity to P2Y receptor (unknown origin) by radioligand displacement assay; design: species or system Homo sapiens
[14] = biological target: Type-2 angiotensin II receptor (Homo sapiens, UniProt P50052); assay: Binding affinity to human angiotensin AT2 receptor by radioligand displacement assay
[15] = Binding affinity to peripheral-type BZD receptor (unknown origin) by radioligand displacement assay; design: species or system Homo sapiens
[16] = Binding affinity to PCP receptor (unknown origin) by radioligand displacement assay; design: species or system Homo sapiens

Sequence of Sigma non-opioid intracellular receptor 1 (Rattus norvegicus) (Q9R0C9 whole entry): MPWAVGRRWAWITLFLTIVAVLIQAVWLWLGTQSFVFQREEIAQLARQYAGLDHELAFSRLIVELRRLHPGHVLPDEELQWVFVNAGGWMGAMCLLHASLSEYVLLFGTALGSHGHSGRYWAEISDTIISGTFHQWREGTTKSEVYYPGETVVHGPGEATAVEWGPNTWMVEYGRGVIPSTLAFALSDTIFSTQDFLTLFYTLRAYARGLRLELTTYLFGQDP
Sequence of Muscarinic acetylcholine receptor M5 (P08912 whole entry): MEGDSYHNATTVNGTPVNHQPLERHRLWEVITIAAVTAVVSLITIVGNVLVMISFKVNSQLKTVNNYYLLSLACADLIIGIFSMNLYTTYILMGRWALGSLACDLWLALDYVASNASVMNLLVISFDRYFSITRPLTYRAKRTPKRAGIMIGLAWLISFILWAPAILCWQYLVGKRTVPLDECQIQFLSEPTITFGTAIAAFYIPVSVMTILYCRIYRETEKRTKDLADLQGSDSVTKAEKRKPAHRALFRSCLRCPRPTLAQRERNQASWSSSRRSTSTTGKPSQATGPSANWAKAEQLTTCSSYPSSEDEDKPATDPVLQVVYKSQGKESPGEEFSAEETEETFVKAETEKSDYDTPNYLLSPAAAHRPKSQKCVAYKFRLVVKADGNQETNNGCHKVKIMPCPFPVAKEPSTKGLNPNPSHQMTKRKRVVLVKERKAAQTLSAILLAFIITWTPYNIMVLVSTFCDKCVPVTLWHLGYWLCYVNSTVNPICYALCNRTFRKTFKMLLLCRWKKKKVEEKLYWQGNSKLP
Sequence of 5-hydroxytryptamine receptor 2C (P28335 whole entry): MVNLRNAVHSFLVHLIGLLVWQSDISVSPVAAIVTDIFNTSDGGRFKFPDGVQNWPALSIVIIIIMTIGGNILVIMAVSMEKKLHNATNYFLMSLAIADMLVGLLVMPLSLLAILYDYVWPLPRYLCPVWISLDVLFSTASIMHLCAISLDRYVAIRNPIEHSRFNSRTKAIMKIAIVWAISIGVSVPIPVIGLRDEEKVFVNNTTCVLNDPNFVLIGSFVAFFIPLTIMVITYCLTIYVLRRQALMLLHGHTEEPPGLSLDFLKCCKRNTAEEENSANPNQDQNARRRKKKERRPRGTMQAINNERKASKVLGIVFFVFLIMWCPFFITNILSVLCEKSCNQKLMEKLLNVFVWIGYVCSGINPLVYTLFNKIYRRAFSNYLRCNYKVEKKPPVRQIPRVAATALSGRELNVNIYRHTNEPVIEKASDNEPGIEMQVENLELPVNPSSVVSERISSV
Sequence of 5-hydroxytryptamine receptor 2B (P41595 whole entry): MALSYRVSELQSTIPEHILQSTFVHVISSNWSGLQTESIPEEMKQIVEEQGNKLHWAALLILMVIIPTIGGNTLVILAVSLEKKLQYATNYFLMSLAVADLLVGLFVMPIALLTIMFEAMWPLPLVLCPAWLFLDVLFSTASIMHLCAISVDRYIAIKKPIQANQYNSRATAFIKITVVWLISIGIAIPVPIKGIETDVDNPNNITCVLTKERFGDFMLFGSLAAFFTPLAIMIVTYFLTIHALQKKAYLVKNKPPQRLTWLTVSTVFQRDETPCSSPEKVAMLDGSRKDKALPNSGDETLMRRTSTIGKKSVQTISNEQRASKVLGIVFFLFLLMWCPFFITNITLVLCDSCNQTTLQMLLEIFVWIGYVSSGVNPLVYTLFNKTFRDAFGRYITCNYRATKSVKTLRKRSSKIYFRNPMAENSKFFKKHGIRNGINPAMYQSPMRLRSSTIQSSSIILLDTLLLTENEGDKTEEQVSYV
Sequence of Sigma non-opioid intracellular receptor 1 (Q99720 whole entry): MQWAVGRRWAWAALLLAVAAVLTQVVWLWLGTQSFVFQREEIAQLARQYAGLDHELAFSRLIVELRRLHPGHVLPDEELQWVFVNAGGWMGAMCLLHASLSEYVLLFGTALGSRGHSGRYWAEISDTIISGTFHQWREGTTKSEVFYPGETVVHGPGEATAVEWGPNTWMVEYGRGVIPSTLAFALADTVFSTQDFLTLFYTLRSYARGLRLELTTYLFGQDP
Sequence of Alpha-2A adrenergic receptor (P08913 whole entry): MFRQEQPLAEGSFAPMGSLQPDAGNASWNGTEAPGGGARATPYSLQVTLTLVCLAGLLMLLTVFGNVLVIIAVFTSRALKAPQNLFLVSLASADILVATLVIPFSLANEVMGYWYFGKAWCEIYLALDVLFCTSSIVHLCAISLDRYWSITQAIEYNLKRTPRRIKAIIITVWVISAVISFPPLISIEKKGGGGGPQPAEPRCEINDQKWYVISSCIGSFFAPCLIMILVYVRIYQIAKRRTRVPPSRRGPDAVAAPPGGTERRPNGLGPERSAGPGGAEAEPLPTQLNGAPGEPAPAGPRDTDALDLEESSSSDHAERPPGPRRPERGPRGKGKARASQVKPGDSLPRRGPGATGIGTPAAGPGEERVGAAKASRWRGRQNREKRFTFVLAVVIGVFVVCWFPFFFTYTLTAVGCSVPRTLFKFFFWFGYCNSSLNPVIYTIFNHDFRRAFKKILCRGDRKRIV
Sequence of Type-2 angiotensin II receptor (P50052 whole entry): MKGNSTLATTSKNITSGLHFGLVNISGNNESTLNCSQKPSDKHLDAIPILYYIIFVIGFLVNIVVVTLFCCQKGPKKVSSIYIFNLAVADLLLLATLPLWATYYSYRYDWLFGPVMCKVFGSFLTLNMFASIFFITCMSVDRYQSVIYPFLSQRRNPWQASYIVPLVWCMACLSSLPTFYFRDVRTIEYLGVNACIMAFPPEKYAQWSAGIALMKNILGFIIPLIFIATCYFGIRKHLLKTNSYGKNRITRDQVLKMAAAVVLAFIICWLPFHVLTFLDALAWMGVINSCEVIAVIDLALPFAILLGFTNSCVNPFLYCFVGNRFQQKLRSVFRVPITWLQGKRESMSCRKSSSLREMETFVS

COc1ccc(C(=O)O[C@H]2CC[C@@]3(C)[C@@H]4CC[C@H]5[C@]6(O)C[C@H](O)[C@@]7(O)[C@@H](CN8C[C@@H](C)CC[C@H]8[C@@]7(C)O)[C@]6(O)C[C@@]53O[C@]24O)cc1OC [VERATRIDINE]
IC50 [1]: 7.7 µM

COc1cc2c(cc1OC)C(=O)C(CC1CCN(Cc3ccccc3)CC1)C2 (stereo not given) [DONEPEZIL]
Ki [2]: 14.6 nM

COc1cc(CC(C)N)c(OC)cc1I (stereo not given)
IC50 [3]: 3.2 nM

C=C(C)[C@@H]1[C@H]2OC(=O)[C@@H]1[C@]1(O)C[C@H]3O[C@]34C(=O)O[C@H]2[C@]14C [PICROTOXININ]
IC50 [4]: 250 nM

COc1ccc(CCN(C)CCCC(C#N)(c2cc(OC)c(OC)c(OC)c2)C(C)C)cc1OC (stereo not given) [GALLOPAMIL]
IC50 [5]: 20 nM

COc1cc(OC)c(C(=O)CCCCN2CCC3(CC2)NC(=O)NC3=O)cc1NS(=O)(=O)c1ccc(C(F)(F)F)cc1 [RS-102,221]
IC50 [6]: 5.5 nM

C[C@@H]1[C@@H](c2ccccc2)CC(=O)N1CC(N)=O
Activity [7]: inactive | Activity [8]: Active

CC(C)NCC(O)COc1ccc(CC(N)=O)cc1 (stereo not given) [ATENOLOL]
IC50 [9]: 230 nM

C[N+]1(C)CCC(OC(=O)C(c2ccccc2)c2ccccc2)CC1 [4-DAMP]
IC50 [10]: 0.8 nM

C[C@H]1[C@H](c2ccccc2)CC(=O)N1CC(N)=O
Activity [7]: inactive | Activity [8]: Active

Nc1ncnc2c1ncn2[C@@H]1O[C@H](COP(=O)(O)CP(=O)(O)OP(=O)(O)O)[C@@H](O)[C@H]1O [DIPHOSPHOMETHYLPHOSPHONIC ACID ADENOSYL ESTER]
IC50 [11]: 3.5 nM

Cc1ccc(OCC(O)C(C)NC(C)C)c2c1CCC2 (stereo not given) [ZENIDOLOL]
IC50 [12]: 0.5 nM

Nc1ncnc2c1ncn2[C@H]1C[C@H](O)[C@@H](COP(O)(=S)OP(=O)(O)OP(=O)(O)O)O1 (stereo not given in full)
IC50 [13]: 25 nM

C[C@@H]1[C@H](c2ccccc2)CC(=O)N1CC(N)=O
Activity [7]: inactive | Activity [8]: Active

CC(C)[C@H](NC(=O)[C@H](CCCNC(=N)N)NC(=O)[C@@H](N)CC(=O)O)C(=O)N[C@@H](Cc1ccc(O)cc1)C(=O)N[C@H](C(=O)N[C@@H](Cc1cnc[nH]1)C(=O)N1CCC[C@H]1C(=O)N[C@@H](C)C(=O)O)C(C)C [ANGIOTENSIN] (H-DRVYVHPA-OH)
IC50 [14]: 0.13 nM

CCC(C)N(C)C(=O)c1cc2ccccc2c(-c2ccccc2Cl)n1 (stereo not given) [PK-11195]
IC50 [15]: 1.1 nM

C[C@]12N[C@H](Cc3ccccc31)c1ccccc12 [DIZOCILPINE MALEATE]
IC50 [16]: 6 nM
